Results as given in paper PMC6396672 (OncoTargets and therapy, 2019).
Read-outs that look alike come from different tables or passages of the source. Blank lines part the entries; values can stand above or below the compound they belong to.

Key:
L-02 cells = assay: MTT assay, cell survival; type: cell-based
Method in brief: (§1)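 Compounds were dissolved in DMSO and diluted in DMEM. Cells were treated at 0.01, 0.03, 0.1, 0.3, 1, 3 and 10 μmol/L, and viability was read by MTT. Inhibition rates were calculated, and IC25, IC50 and ICmax were derived by curve fitting.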

HepG2 cells = assay: MTT assay, cell survival; type: cell-based; settings: for IC50: Homo sapiens
Method in brief: as §1

LM-3 cells = assay: MTT assay, cell survival; type: cell-based
Method in brief: as §1

[1] = tested on: MDR-related genes in MHCC97-H cells; assay: qPCR of MDR-related genes; type: cell-based; settings: ARQ-197 at IC25 concentration
Method in brief: (§2)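 Total RNA from treated HCC cells was extracted and reverse transcribed. Target mRNAs were measured by real-time qPCR with gene-specific primers and normalised to β-actin mRNA. EMT targets were E-cadherin, N-cadherin and vimentin; MDR targets were CYP3A4, MDR-1 and UGT1A9.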

[2] = tested on: EMT-related genes in MHCC97-H cells; assay: qPCR of EMT-related genes; type: cell-based; settings: ARQ-197 at IC25 concentration
Method in brief: as §2

ETS-1 = assay: Gene reporter luciferase assay EBS-Luc; type: cell-based; settings: MHCC97-H cells, dose-dependent
MHCC97-H cells = assay: MTT assay, cell survival; type: cell-based; settings: for IC50: Homo sapiens, MHCC97H
Method in brief: as §1

MHCC97-L cells = assay: MTT assay, cell survival; type: cell-based; settings: for IC50: MHCC97L
Method in brief: as §1

MHCC97-H tumors = assay: In vivo antitumor effect, subcutaneous tumor model; settings: nude mice
Method in brief: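 Nude (T-cell-deficient) mice, aged 4–6 weeks, were injected subcutaneously with 1×10^6 MHCC97-H cells per animal. Treatment started 3–4 days after injection: sorafenib 2 mg/kg given orally every 2 days, ten doses over 21 days. Mice were then harvested and tumour volumes or weights measured. Inhibition rates were calculated from tumour volume or weight.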

PXR = settings: MHCC97-H cells, dose-dependent
[3] = tested on: subcutaneous MHCC97-H tumors; assay: Clearance of sorafenib in subcutaneous tumor by LC-MS/MS; type: in vivo, nude mice; settings: PXR siRNA +siRNA
Method in brief: (§3)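 Nude mice (T-cell deficient, 4–6 weeks) carried subcutaneous tumours grown from injected HCC cells; siRNA sequences were described in earlier work. Sorafenib solution was injected into the tumours, and tissue was harvested at set time points. Samples were extracted with acetonitrile, and residual sorafenib was quantified by LC-MS/MS. t1/2 was obtained by curve fitting.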

[4] = Clearance of sorafenib in cultured cells by LC-MS/MS; type: in vitro ADME; settings: human, MHCC97-L cells (cultured HCC cells), Half-life of sorafenib (t1/2)
Method in brief: (§4)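 Cultured human HCC cells (with or without the co-treatment or siRNA named in the line) were exposed to sorafenib at 1 μmol/L for 12 hours, then harvested at set time points. Samples were extracted with acetonitrile, and the remaining sorafenib was quantified by LC-MS/MS. Half-life (t1/2) was calculated from the decline over time.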

[5] = as above; type: in vitro ADME; settings: human, MHCC97-H cells (cultured HCC cells), Half-life of sorafenib (t1/2)
Method in brief: as §4

subcutaneous LM-3 tumors = assay: Clearance of sorafenib in subcutaneous tumor by LC-MS/MS; type: in vivo, nude mice; settings: LM-3 subcutaneous tumor, ETS-1 siRNA
Method in brief: as §3

[6] = Clearance of sorafenib in cultured cells by LC-MS/MS; type: in vitro ADME; settings: human, HepG2 cells (cultured HCC cells), Half-life of sorafenib (t1/2)
Method in brief: as §4

[7] = as above; type: in vitro ADME; settings: human, LM-3 cells (cultured HCC cells), Half-life of sorafenib (t1/2), LM-3 cultured cells
Method in brief: as §4

- expression of Cyp3a4 (mRNA) [1]: decreased
- luciferase activity of EBS-Luc reporter (ETS-1): inhibited
- luciferase activity of DR3-Luc reporter (PXR): inhibited
SMILES: O=C1NC(=O)[C@@H](c2cn3c4c(cccc24)CCC3)[C@@H]1c1c[nH]c2ccccc12 [ARQ-197]
- IC50 (L-02 cells; Homo sapiens, L02, read-out: IC50 values): 7.59 ± 0.78 µM
- IC25 values (L-02 cells; L-02, MTT): 3.44 ± 0.24 µmol/L
- IC25 values (HepG2 cells; HepG2, MTT): 0.23 ± 0.07 µmol/L
- ICmax values (maximum action concentration) (HepG2 cells; HepG2, MTT): 9.55 ± 0.57 µmol/L
- IC50 (HepG2 cells; HepG2, read-out: IC50 values, HepG2, MTT): 1990 ± 470 nM
- IC50 (LM-3 cells; LM3, read-out: IC50 values, LM-3, MTT): 670 ± 160 nM
- IC25 values (LM-3 cells; LM-3, MTT): 0.08 ± 0.02 µmol/L
- ICmax values (maximum action concentration) (LM-3 cells; LM-3, MTT): 4.62 ± 0.80 µmol/L
- expression of Mdr-1 (mRNA) [1]: decreased
- expression of Ugt1a9 (mRNA) [1]: decreased
- expression of E-cadherin (mRNA) [2]: enhanced
- expression of N-cadherin (mRNA) [2]: decreased
- expression of vimentin (mRNA) [2]: decreased
- IC50 (MHCC97-H cells; read-out: IC50 values, MHCC97-H, MTT): 760 ± 220 nM
- IC25 values (MHCC97-H cells; MHCC97-H, MTT): 0.09 ± 0.01 µmol/L
- ICmax values (maximum action concentration) (MHCC97-H cells; MHCC97-H, MTT): 3.56 ± 0.65 µmol/L
- IC25 values (MHCC97-L cells; MHCC97-L, MTT): 1.29 ± 0.52 µmol/L
- IC50 (MHCC97-L cells; read-out: IC50 values, MHCC97-L, MTT): 4630 ± 930 nM
- effect of ARQ-197 on the antitumor effect of sorafenib in vivo (MHCC97-H tumors; 3 mg/kg ARQ-197 + 2 mg/kg sorafenib compared to sorafenib alone, MHCC97-H tumors): significantly enhanced the antitumor effect of sorafenib
- subcutaneous growth of MHCC97-H tumors (MHCC97-H tumors; 3 mg/kg ARQ-197, oral, compared to vehicle controls): inhibited the subcutaneous growth of MHCC97-H tumors

- Half-life of sorafenib (t1/2) [3]: 40.13 ± 0.83 h
- half-life at 1 μmol/L ([4]; ARQ-197): 755 ± 10.8 min
- half-life at 1 μmol/L ([4]; solvent control): 613 ± 30.6 min
- half-life at 1 μmol/L ([5]; ARQ-197): 816 ± 39 min
- half-life at 1 μmol/L ([5]; ETS-1 siRNA): 831 ± 50.4 min
- half-life at 1 μmol/L ([5]; ETS-1 siRNA +ARQ-197): 812 ± 13.8 min
- half-life at 1 μmol/L ([5]; PXR siRNA): 1060 ± 54.6 min
- half-life at 1 μmol/L ([5]; PXR siRNA +siRNA): 1060 ± 52.8 min
- half-life at 1 μmol/L ([5]; solvent control): 545 ± 25.8 min
- Half-life of sorafenib (t1/2) (subcutaneous LM-3 tumors): 39.45 ± 0.74 h
- half-life at 1 μmol/L ([6]; ARQ-197): 748 ± 37.2 min
- half-life at 1 μmol/L ([6]; solvent control): 577 ± 49.2 min
- half-life at 1 μmol/L ([7]; ARQ-197): 865 ± 40.2 min
- half-life at 1 μmol/L ([7]; ETS-1 siRNA): 937 ± 27.6 min
- half-life at 1 μmol/L ([7]; ETS-1 siRNA +ARQ-197): 913 ± 10.8 min
- half-life at 1 μmol/L ([7]; PXR siRNA): 1080 ± 15 min
- half-life at 1 μmol/L ([7]; PXR siRNA +siRNA): 1110 ± 40.2 min
- half-life at 1 μmol/L ([7]; solvent control): 596 ± 34.2 min
SMILES: CNC(=O)c1cc(Oc2ccc(NC(=O)Nc3ccc(Cl)c(C(F)(F)F)c3)cc2)ccn1 [sorafenib]
- IC50 (HepG2 cells; HepG2, read-out: IC50 values of sorafenib, HepG2, solvent control): 1680 ± 420 nM
- IC50 (LM-3 cells; LM3, read-out: IC50 values of sorafenib, LM-3, solvent control): 1290 ± 250 nM
- IC50 (MHCC97-H cells; read-out: IC50 values of sorafenib, MHCC97-H, solvent control): 1390 ± 460 nM
- IC50 (MHCC97-L cells; read-out: IC50 values of sorafenib, MHCC97-L, ARQ-197): 970 ± 390 nM
- IC50 (MHCC97-L cells; read-out: IC50 values of sorafenib, MHCC97-L, solvent control): 2730 ± 400 nM
